In ChEMBL document CHEMBL4680077, “Differentiation of skeletal osteogenic progenitor cells to osteoblasts with 3,4-diarylbenzopyran based amide derivatives: Novel osteogenic agents” (Eur J Med Chem, 2016):
Activity calls are given as the source filed them. No cut-off for these calls is given here.

Tests used:
Calvarial osteoblast [1] = assay: Induction of osteoblast differentiation in mouse calvarial osteoblast assessed as increase in mineralization nodules at 1 pM incubated for 15 days by alizarin-red S dye based colorimetric analysis; type: functional, cell-based; settings: time 15.0 day
Summary of the method: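 Calvarial osteoblasts were seeded at 2×10³ cells/well in differentiation medium (10 mM β-glycerophosphate, ascorbic acid) and cultured ± 1 pM with medium changed every 48 h. Cells were fixed in 4% formaldehyde and stained with 40 mM alizarin red S. Dye was extracted in 10% acetic acid at 85 °C, neutralized with ammonium hydroxide and read at 405 nm. n = 3.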

Mus musculus [2] = assay: In vivo osteogenic activity in ovariectomized BALB/c mouse assessed as increase in trabecular number at 1 to 10 mg/kg, po via gavage administered for 1 month by microCT imaging analysis; type: functional, organism-based; settings: dose 1-10 mg/kg, time 1.0 months
Summary of the method: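 Ovariectomized female balb/c mice, 8 weeks old, 10 per group, received 1.0 or 10.0 mg kg-1 once daily by oral gavage (gum acacia vehicle) for 4 weeks, alongside sham and Ovx vehicle groups. Femurs were scanned by microCT. BV/TV, Tb.N and Tb.Sp were derived by the mean intercept length method. Mean ± SE.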

Mus musculus [3] = assay: In vivo osteogenic activity in ovariectomized BALB/c mouse assessed as increase in energy required to break bone at 1 to 10 mg/kg, po via gavage administered for 1 month by TKC Muromachi bone strength testing method; type: functional, organism-based; settings: dose 1-10 mg/kg, time 1.0 months
Summary of the method: (§1)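 Ovariectomized balb/c mice were gavaged with 1 or 10 mg kg-1 daily for one month. Bones were then tested on a bone strength tester for energy, stiffness and force to break. Mean ± SEM compared with the Ovx vehicle group.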

Mus musculus [4] = assay: In vivo osteogenic activity in ovariectomized BALB/c mouse assessed as increase in force required to break bone at 1 to 10 mg/kg, po via gavage administered for 1 month by TKC Muromachi bone strength testing method; type: functional, organism-based; settings: dose 1-10 mg/kg, time 1.0 months; summary of the method: as §1
[5] = Elimination rate constant in Sprague-Dawley rat at 1 mg/kg, po measured upto 24 hrs by LC-MS/MS analysis; type: ADME, organism-based; settings: in vivo
Summary of the method: (§2)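 Female Sprague-Dawley rats (n = 4), fasted overnight 12–14 h, dosed orally at 1 mg kg-1 as a 0.25% CMC suspension and fed 3 h post-dose. Retro-orbital blood was taken from 0.25 to 24 h. Plasma was hexane-extracted and assayed by LC-MS/MS. Cmax and Tmax were read from the data; other parameters came from non-compartmental analysis. Mean ± S.D.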

[6] = Half life in Sprague-Dawley rat at 1 mg/kg, po measured upto 24 hrs by LC-MS/MS analysis; type: ADME, organism-based; settings: in vivo; summary of the method: as §2
[7] = AUC (0 to infinity) in Sprague-Dawley rat at 1 mg/kg, po measured upto 24 hrs by LC-MS/MS analysis; type: ADME, organism-based; set-up: route oral, dose 1 mg/kg, time <=24; settings: in vivo
Summary of the method: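 Female Sprague-Dawley rats (n = 4 per route), fasted overnight; 1 mg/kg oral (0.25% CMC) or i.v. tail-vein bolus (DMSO-PEG400-ethanol-water). Plasma was sampled to 24 h and assayed by LC-MS/MS (0.5-200 ng/mL). Non-compartmental AUC0-∞ = AUC0-t + Clast/kel; mean ± S.D.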

[8] = Clearance in Sprague-Dawley rat at 1 mg/kg, po measured upto 24 hrs by LC-MS/MS analysis; type: ADME, organism-based; settings: in vivo; summary of the method: as §2
[9] = Acute toxicity in Swiss albino mouse assessed as body weight at 5 mg/kg, po observed on day 1 (reference value: 20.38 +/- 0.24 g); type: organism-based; settings: in vivo, 24 h, time 1 day
[10] = Acute toxicity in Swiss albino mouse assessed as SGOT level at 50 mg/kg, po measured after 7 days (reference value: 31.99 +/- 3.37 U/L); type: organism-based; settings: in vivo, 168 h, time 7 day
[11] = Acute toxicity in Swiss albino mouse assessed as SGPT level at 5 mg/kg, po measured after 7 days (reference value: 14.04 +/- 1.45 U/L); type: organism-based; settings: in vivo, 168 h, time 7 day
[12] = Acute toxicity in Swiss albino mouse assessed as creatinine level at 300 mg/kg, po measured after 7 days (reference value: 0.97 +/- 0.07 mg/dL); type: organism-based; settings: in vivo, 168 h, time 7 day
[13] = Acute toxicity in Swiss albino mouse assessed as triglycerides level at 300 mg/kg, po measured after 7 days (reference value: 58.51 +/- 10.82 mg/dL); type: organism-based; settings: in vivo, 168 h, time 7 day
[14] = Acute toxicity in Swiss albino mouse assessed as malondialdehyde level at 5 mg/kg, po measured after 7 days (reference value: 0.14 +/- 0.01 nM/mg); type: organism-based; settings: in vivo, 168 h, time 7 day
[15] = Acute toxicity in Swiss albino mouse assessed as malondialdehyde level at 50 mg/kg, po measured after 7 days (reference value: 0.14 +/- 0.01 nM/mg); type: organism-based; settings: in vivo, 168 h, time 7 day
[16] = Acute toxicity in Swiss albino mouse assessed as neutrophil count at 300 mg/kg, po measured after 7 days (reference value: 41.50 +/- 4.08 %); type: organism-based; settings: in vivo, 168 h, time 7 day
[17] = Acute toxicity in Swiss albino mouse assessed as monocyte count at 1000 mg/kg, po measured after 7 days (reference value: 12.58 +/- 2.86 %); type: organism-based; settings: in vivo, 168 h, time 7 day
[18] = Acute toxicity in Swiss albino mouse assessed as basophil count at 50 mg/kg, po measured after 7 days (reference value: 1.50 +/- 0.29 %); type: organism-based; settings: in vivo, 168 h, time 7 day
[19] = Acute toxicity in Swiss albino mouse assessed as absolute brain weight at 5 mg/kg, po measured after 7 days (reference value: 0.37 +/- 0.02 g); type: organism-based; settings: in vivo, 168 h, time 7 day
[20] = Acute toxicity in Swiss albino mouse assessed as absolute liver weight at 50 mg/kg, po measured after 7 days (reference value: 1.11 +/- 0.04 g); type: organism-based; settings: in vivo, 168 h, time 7 day
[21] = Acute toxicity in Swiss albino mouse assessed as absolute lung weight at 50 mg/kg, po measured after 7 days (reference value: 0.16 +/- 0.01 g); type: organism-based; settings: in vivo, 168 h, time 7 day
[22] = Acute toxicity in Swiss albino mouse assessed as absolute kidney weight at 300 mg/kg, po measured after 7 days (reference value: 0.29 +/- 0.02 g); type: organism-based; settings: in vivo, 168 h, time 7 day
[23] = Acute toxicity in Swiss albino mouse assessed as absolute heart weight at 5 mg/kg, po measured after 7 days (reference value: 0.12 g); type: organism-based; settings: in vivo, 168 h, time 7 day
[24] = Acute toxicity in Swiss albino mouse assessed as absolute uterus weight at 5 mg/kg, po measured after 7 days (reference value: 0.27+/- 0.07 g); type: organism-based; settings: in vivo, 168 h, time 7 day
[25] = Acute toxicity in Swiss albino mouse assessed as absolute testes weight at 300 mg/kg, po measured after 7 days (reference value: 0.15+/- 0.01 g); type: organism-based; settings: in vivo, 168 h, time 7 day
[26] = Acute toxicity in Swiss albino mouse assessed as relative lung weight at 300 mg/kg, po measured after 7 days (reference value: 0.70 +/- 0.08 %); type: organism-based; settings: in vivo, 168 h, time 7 day
[27] = Acute toxicity in Swiss albino mouse assessed as relative brain weight at 5 mg/kg, po measured after 7 days (reference value: 1.63 +/- 0.13 %); type: organism-based; settings: in vivo, 168 h, time 7 day
[28] = Acute toxicity in Swiss albino mouse assessed as relative brain weight at 50 mg/kg, po measured after 7 days (reference value: 1.63 +/- 0.13 %); type: organism-based; settings: in vivo, 168 h, time 7 day
[29] = Acute toxicity in Swiss albino mouse assessed as relative testes weight at 5 mg/kg, po measured after 7 days (reference value: 0.62 +/- 0.03 %); type: organism-based; settings: in vivo, 168 h, time 7 day
Calvarial osteoblast [30] = assay: Induction of osteoblast differentiation in mouse calvarial osteoblast assessed as increase in ALP activity using PNPP as substrate at 1 pM incubated for 48 hrs by spectrophotometric analysis; type: functional, cell-based

SMILES: CCCCN(C)C(=O)CCCCOc1ccc([C@H]2c3ccc(OC)cc3OC(C)(C)[C@@H]2c2ccccc2)cc1
- Activity (Calvarial osteoblast [1]): Active
- Activity (Mus musculus [2]): Active
- Activity (Mus musculus [3]): Active
- Activity (Mus musculus [4]): Active
- k el at 24 h [5]: 5.39e-05 s⁻¹
- half-life [6]: 3.62 h
- AUC [7]: 119.404 ng·h/mL
- CL [8]: 18.3 mL/min/kg
- Activity [9]: 20.65 g
- Activity [10]: 40.13 U/L
- Activity [11]: 17.44 U/L
- Activity [12]: 0.97 mg/dL
- Activity [13]: 57.55 mg/dL
- Activity [14]: 0.14 nM/mg
- Activity [15]: 0.14 nM/mg
- Activity [16]: 41.54%
- Activity [17]: 12.27%
- Activity [18]: 0.5%
- Activity [19]: 0.35 g
- Activity [20]: 1.23 g
- Activity [21]: 0.2 g
- Activity [22]: 0.27 g
- Activity [23]: 0.12 g
- Activity [24]: 0.3 g
- Activity [25]: 0.14 g
- Activity [26]: 0.73%
- Activity [27]: 1.46%
- Activity [28]: 1.54%
- Activity [29]: 0.6%
- Activity (Calvarial osteoblast [30]): Active
